The values below come from ChEMBL document CHEMBL1144526, “Isoindolo[2,1-c]benzo[1,2,4]triazines: a new ring system with antiproliferative activity” (2007).

Common to all, as to type: functional
One assay concerns EKVX. In words: Growth inhibition of human EKVX cells. The gist of the method:
(§1)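 NCI full human tumour cell panel covering leukemia, melanoma, lung, colon, renal, ovarian, breast, prostate and CNS subpanels. Five concentrations at 10-fold dilution were used: 10^-4, 10^-5, 10^-6, 10^-7 and 10^-8 M. GI50, the concentration giving 50% inhibition of net cell growth, was determined for each cell line.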

The next assay concerns M14. In words: Growth inhibition of human M14 cells. The gist of the method: as §1
A further assay concerns SF-268. Nature of the assay: Antiproliferative activity against human SF268 cells at 100 uM after 48 hrs.
Another assay has as its system NCI-H460. In words: Antiproliferative activity against human NCI-H460 cells at 100 uM after 48 hrs.
The subject of a further assay is LOX IMVI. In words: Growth inhibition of human LOX IMVI cells. The gist of the method:
as §1

The subject of assay [1] is MCF7. Nature of the assay: Antiproliferative activity against human MCF7 cells at 100 uM after 48 hrs.
The test system of a further assay is COLO 205. In words: Growth inhibition of human COLO205 cells. In short, it runs like this:
as §1

The test system of a further assay is A549. In words: Growth inhibition of human A549 cells. The gist of the method: as §1
The nature of assay [2]: Growth inhibition of human NCI-50 cells. Conditions: NCI full human tumour cell panel. In short, it runs like this: as §1
In assay [3] the test system is MCF7. Nature of the assay: Growth inhibition of human MCF7 cells. The gist of the method: as §1
The subject of the next assay is BT-549. In words: Growth inhibition of human BT549 cells. The gist of the method:
as §1

The next assay concerns OVCAR-8. Nature of the assay: Growth inhibition of human OVCAR8 cells. In short, it runs like this: as §1
The next assay has as its system NCI-H522. In words: Growth inhibition of human NCI-522 cells. In short, it runs like this:
as §1

A further assay relates to SR. In words: Growth inhibition of human SR cells. In short, it runs like this: as §1
Another assay concerns MOLT-4. Nature of the assay: Growth inhibition of human MOLT4 cells. The gist of the method: as §1

The term GI50 denotes the concentration that inhibits growth by half. Low readings indicate greater sensitivity of the cells, high ones lower sensitivity of the cells. As for `N#Cc1c2ccccc2c2nnc3ccccc3n12`, the GI50 was 12.6 µM in the assay with EKVX; 14.8 µM in the assay on M14; 6.46 µM with LOX IMVI; 9.33 µM with COLO 205; 13.5 µM with A549; 33.9 µM in assay [2]. Besides, the values for the GI50 in the assay with MCF7 [3], in the assay on BT-549 and with OVCAR-8 were 14.1 µM, 12 µM and 11.2 µM, respectively. The Activity was found to be 95% with SF-268, 21% with NCI-H460 and 26% with MCF7 [1].
As to `Cc1cccc2nnc3c4ccccc4c(C#N)n3c12`, the Activity was determined as 88% in the assay with SF-268, 50% in the assay on NCI-H460 and 69% with MCF7 [1].
For the compound `Cc1cccc2c1nnc1c3ccccc3c(C#N)n21`, the Activity in the assay with SF-268 turned out to be 105%; in the assay on NCI-H460, 118%; in the assay with MCF7 [1], 72%.
Take `COc1ccc2c(c1)nnc1c3ccccc3c(C#N)n21`: the Activity with SF-268 amounted to 104%; with NCI-H460 it was 86%; in the assay on MCF7 [1], 63%.
On to `Cc1cc2nnc3c4ccccc4c(C#N)n3c2cc1C`, for which the Activity with SF-268 stood at 76%; in the assay on NCI-H460, 48%; with MCF7 [1] it was 76%.
In the case of `N#Cc1c2ccccc2c2nnc3cc(Cl)c(Cl)cc3n12`, the Activity in the assay on SF-268 is reported as 68%; with NCI-H460, 17%; in the assay with MCF7 [1], 80%. The compound also gave a GI50 in assay [2] of 49 µM.
As to `N#Cc1c2ccccc2c2nnc3cc(Cl)ccc3n12`, the values for the Activity in the assay on SF-268, with NCI-H460 and in the assay with MCF7 [1] were 114%, 109% and 109%, respectively.
Consider `N#Cc1c2ccccc2c2nnc3ccc(Cl)cc3n12`, for which the Activity is given as 86% with SF-268, 61% in the assay with NCI-H460 and 51% in the assay with MCF7 [1].
For `N#Cc1c2ccccc2c2nnc3cc(C(F)(F)F)ccc3n12`, the Activity in the assay on SF-268 was found to be 82%; in the assay on NCI-H460, 6%; with MCF7 [1], 65%. For the same compound, the GI50 in assay [2] was 53.7 µM; in the assay on MCF7 [3] it was 10.7 µM.
With `N#Cc1c2ccccc2c2nnc3ccc(C(F)(F)F)cc3n12`, the concentration for 50% growth inhibition (GI50) in the assay on EKVX is at most 0.01 µM; in the assay on NCI-H522, 17 µM; in the assay on SR, 0.214 µM; in [2], 34.7 µM; with MOLT-4 it was 10.5 µM. The Activity in the assay on SF-268 came to 96%; in the assay on NCI-H460 it was 8%; in the assay on MCF7 [1], 83%.
